Measured values taken from ChEMBL document CHEMBL4334446, “Evaluating the effects of fluorine on biological properties and metabolic stability of some antitubulin 3-substituted 7-phenyl-pyrroloquinolinones” (Eur J Med Chem, 2019).
One block for each compound: values may come before it. Calls of active or inactive are those of the source. The rule behind the calls is not given here.

Assays:
HL-60 = test: Growth inhibition of human HL60 cells incubated for 72 hrs by MTT assay; assay type: functional; details: HL-60, 72 h
In short: (§1)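 Leukemia lines were grown in RPMI-1640; the CEM^Vbl-100 medium also contained 100 ng/mL vinblastine. Cells were seeded at 8 × 10³ per well and left 18 h at 37 °C, 5% CO2. Medium was then replaced with fresh medium holding graded compound concentrations (DMSO stocks), in triplicate, for 72 h. Viability was read by MTT, and GI50 = concentration inhibiting proliferation 50%.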

[1] = Metabolic stability in human liver microsomes assessed as retention time of 7-phenyl-3H-pyrrolo[3,2-f]quinolin-9(6H)-one metabolite at 10 uM incubated for 60 mins in presence of NADPH by HPLC analysis; assay type: ADME, Microsome; details: 1 h
In short: (§2)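 Compound (10 µM) was incubated with pooled mixed-gender HLMs (0.5 mg protein/mL), 1 mM NADPH and 0.1 M KH2PO4 pH 7.4 for 60 min at 37 °C, aerobic. The reaction was started with microsomes and stopped with ice-cold acetonitrile; controls lacked NADPH. The supernatant went to C8 HPLC with fluorescence detection (ex 344, em 493 nm). Collected peaks were analyzed by ESI+ mass spectrometry.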

[2] = Metabolic stability in human liver microsomes at 10 uM incubated for 60 mins in absence of NADPH by HPLC analysis; assay type: ADME, Microsome; details: 1 h
In short: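 Compound at 10 μM final was incubated at 37 °C with pooled mixed-gender HLMs (1 mg/mL) in 0.1 M KH₂PO₄ pH 7.4, NADPH omitted, for 0 or 60 min. Reaction was started by adding microsomes after 3-min equilibration and stopped with ice-cold acetonitrile. Supernatant was analysed by HPLC-fluorescence. Percent remaining at 60 min is relative to 0 min; mean ± SD, n = 3.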

[3] = Metabolic stability in human liver microsomes at 10 uM incubated for 30 mins in phosphate buffer at pH 7.4 by HPLC analysis; assay type: ADME, Microsome; details: pH 7.4, 0.5 h
In short: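 Test compound (10 μM, final) incubated at 37 °C with pooled mixed-gender HLMs (0.5 mg/mL) in 0.1 M KH₂PO₄ pH 7.4 without NADPH. Sampled at 0 and 30 min, quenched with ice-cold acetonitrile, centrifuged, supernatant analysed by HPLC with fluorescence detection (ex 344/em 493 nm). Percent remaining calculated from peak area relative to 0 min; mean ± SD, n = 3.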

[4] = Drug metabolism in human liver microsomes at 10 uM incubated for 60 mins in presence of NADPH by HPLC analysis; assay type: ADME, Microsome; details: 1 h
In short: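 Compound (10 µM) was incubated 0 or 60 min at 37 °C with pooled HLMs (1 mg/mL), with or without 1 mM NADPH, or in buffer only (0.1 M KH2PO4 pH 7.4). Reactions were stopped with ice-cold acetonitrile. Remaining parent was measured by HPLC-fluorescence relative to 0 min; mean ± SD, n = 3.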

[5] = Metabolic stability in human liver microsomes assessed as retention time of the parent compound at 10 uM incubated for 60 mins in presence of NADPH by HPLC analysis; assay type: ADME, Microsome; details: 1 h; in short: as §2
[6] = Metabolic stability in human liver microsomes at 10 uM incubated for 60 mins in presence of NADPH by ESI-MS analysis; assay type: ADME, Microsome; details: 1 h
HeLa [7] = test: Induction of cell cycle arrest in human HeLa cells assessed as accumulation at M phase by measuring p-histone H3 level at 50 to 100 nM incubated for 24 hrs by PI staining based flow cytometric analysis; assay type: functional
[8] = Growth inhibition of human DND41 cells incubated for 72 hrs by MTT assay; assay type: functional; details: DND41, 72 h; in short: as §1
MDA-MB-468 = test: Growth inhibition of human MDA-MB-468 cells incubated for 72 hrs by MTT assay; assay type: functional; details: MDA-MB-468, 72 h
A2058 = test: Growth inhibition of human A2058 cells incubated for 72 hrs by MTT assay; assay type: functional; details: A2058, 72 h
A-375 [9] = test: Induction of cell cycle arrest in human A375 cells assessed as accumulation of cells at G2/M phase at 50 to 100 nM incubated for 24 hrs by PI staining based flow cytometric analysis; assay type: functional
In short: (§3)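 A375 and A2058 melanoma cells were treated 24 h. Cells were fixed in ice-cold 70% ethanol, then given lysis buffer with RNase A and 0.1% Triton X-100 and stained with PI. Phase distribution came from flow cytometric DNA histograms. Mean ± SEM of two independent experiments.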

A-375 [10] = test: Induction of cell cycle arrest in human A375 cells assessed as reduction in cell population at S phase at 50 to 100 nM incubated for 24 hrs by PI staining based flow cytometric analysis; assay type: functional; in short: as §3
HeLa [11] = test: Increase in cyclin B1 protein expression level in human HeLa cells incubated for 24 to 48 hrs by western blot analysis; assay type: functional, cell-based
In short: (§4)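 HeLa cells were exposed for set times, including 24 and 48 h, then washed in cold PBS and lysed on ice for 30 min. Lysates were cleared at 15000 × g at 4 °C. 10 µg protein was run by SDS-PAGE and transferred to PVDF. Blots were probed 2 h at room temperature with primary antibodies, then peroxidase secondary antibodies, and detected by ECL. Membranes were reprobed for actin as loading control.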

HeLa [12] = test: Cell cycle arrest in human HeLa cells assessed as decrease in cdc25c protein expression level at 50 to 100 nM incubated for 24 hrs by western blot analysis; assay type: functional, cell-based; in short: as §4
HeLa [13] = test: Cell cycle arrest in human HeLa cells assessed as disappearance in cdc25c protein expression at 50 to 100 nM incubated for 48 hrs by western blot analysis; assay type: functional, cell-based; in short: as §4
HeLa [14] = test: Cell cycle arrest in human HeLa cells assessed as decrease in phosphorylated form of cdc2 kinase at 50 to 100 nM incubated for 48 hrs by western blot analysis; assay type: functional, cell-based; in short: as §4
HeLa [15] = test: Induction of mitochondrial membrane depolarization in human HeLa cells at 10 to 100 nM measured at early apoptotic stage of cells by JC1 staining based flow cytometric analysis; assay type: functional, cell-based; details: TDE = time-dependent effect
In short: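 HeLa cells were treated 6, 12, 24 and 48 h with 10–100 nM. Cells were stained with JC-1, and the fraction with low mitochondrial potential was measured by flow cytometry. Mean ± SEM of three independent experiments.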

HeLa [16] = test: Induction of apoptosis in human HeLa cells assessed as decrease in Mcl1 protein expression at 50 to 100 nM incubated upto 48 hrs by western blot analysis; assay type: functional, cell-based; details: 10 to 100 nM, in the assay text read “10 to 100 nM” for “50 to 100 nM”; in short: as §4
HeLa [17] = test: Induction of apoptosis in human HeLa cells assessed as increase in H2AX expression at 50 to 100 nM incubated upto 48 hrs by western blot analysis; assay type: functional, cell-based; in short: as §4
B16-BL6 = test: Antitumour activity against mouse B16-BL6 cells allografted in C57BL/6 mouse assessed as reduction in tumor mass at 3 mg/kg, ip administrated every other day relative to control; assay type: functional
In short: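 Male C57BL/6 mice (six weeks old) got 2.5×10^5 BL6-B16 murine melanoma cells s.c. in the dorsolateral flank, in PBS. Once tumors were measurable (about 100 mm³), mice were randomized and given drug i.p. every other day in 50 µL DMSO. Vehicle (DMSO) group served as control. Tumor volume = (D × d²)/2; tumor weight taken at end. 5 animals per group, mean ± SEM.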

GI50 (HL-60): 0.5 nM
Retention_time [1]: 11.2 min
Stability [2]: Stable
Stability [3]: Stable
Drug metabolism [4]: Metabolite_Detected
Retention_time [5]: 12.9 min
Drug metabolism [6]: Metabolite_Detected
SMILES: CCn1ccc2c3c(=O)cc(-c4ccccc4)[nH]c3ccc21

GI50 (HL-60): 0.17 nM
GI50 (MDA-MB-468): 22.3 nM
Stability [3]: Stable
SMILES: CCn1ccc2c3c(=O)cc(-c4ccccc4F)[nH]c3ccc21
Activity (HeLa [7]): Active
GI50 [8]: 0.26 nM
GI50 (A2058): 4.8 nM
Activity (A-375 [9]): Active
Activity (A-375 [10]): Active
Activity (HeLa [11]): Dose-dependent effect
inhibition (HeLa [12]): Active
inhibition (HeLa [13]): Active
inhibition (HeLa [14]): Active
Activity (HeLa [15]): Tde
Activity (HeLa [16]): Active
Activity (HeLa [17]): Active
inhibition in vivo at 3 mg/kg (B16-BL6): 28.6%
